Assay outcomes (PubChem)
Sampled rows, rich in hits. Any-hit rate of the full collection: about 3.5%.
HIV Env fusion: inhibitors of HIV Env-mediated cell fusion; HeLa-JRFL Env/CEM21 cell fusion, luciferase; inhibition, % at 12.3 µM; 360,000 compounds, 1.1% hits; AID 651610;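 active means mean replicate inhibition score of at least 50 and every replicate individually at or above 50; inconclusive means only one of the two criteria met; inactive means mean below 50 and not all replicates reaching 50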
esBAF inh: SWI/SNF esBAF complex inhibition | reporter increase, % at 12.5 µM | mouse ES cells, Bmi1-luciferase knock-in reporter, 24 h; 100% = twice the neutral-well signal | 350,000 compounds, 2% hits; in the data active means activation above about 40%; inconclusive means no clear call, values can overlap the other calls;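 further: a rise in the Bmi1 reporter signal indicates esBAF inhibition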
Cneo AK release: causes C. neoformans cell lysis; adenylate kinase release luminescence, 4 h; normalised: neutral wells 0, clomiphene wells 100; lysis activity, % at 15 µM; 360,000 compounds, 0.2% hits; AID 651654;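 active means mean lysis activity across replicates of at least 80%, whatever share of replicates individually reach that level; inactive means mean lysis activity below 80%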
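Signal: Adenylate kinase release luminescence | Assay system: Log-phase Cryptococcus neoformans yeast cells | Input: Cells at 5 × 10^6 per mL | Buffer or medium: Fresh YPD growth medium | Compound: Single dose | Schedule: Static 4 h at 37 °C with compound, 1 h detection | Controls: Clomiphene | Read-out: Luminescence rise reflecting yeast cell lysis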
MITF act: increases MITF-driven TRPM1 promoter luciferase signal; SK-MEL-5 TRPM1-promoter luciferase, 24 h; % of positive control, neutral wells = 0; 300,000 compounds, 0.75% hits; activation, % at 12.5 µM; AID 588334;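 active means mean activation of at least 80% with every replicate also reaching 80%; inconclusive means mean reaches 80% but some replicate falls short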
ERAP1 HTS inh: blocks human ERAP1 aminopeptidase activity; Q9NZ08; recombinant ERAP1, Leu-AMC fluorescence, 60 min; inhibition, % at 10.7 µM; 340,000 compounds, 0.15% hits; AID 652197;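 active means mean replicate inhibition of at least 30%, or all replicates individually reaching that 30% level; inactive means mean below 30% and not every replicate reaching it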
Target sequence (Q9NZ08 whole entry, looked up): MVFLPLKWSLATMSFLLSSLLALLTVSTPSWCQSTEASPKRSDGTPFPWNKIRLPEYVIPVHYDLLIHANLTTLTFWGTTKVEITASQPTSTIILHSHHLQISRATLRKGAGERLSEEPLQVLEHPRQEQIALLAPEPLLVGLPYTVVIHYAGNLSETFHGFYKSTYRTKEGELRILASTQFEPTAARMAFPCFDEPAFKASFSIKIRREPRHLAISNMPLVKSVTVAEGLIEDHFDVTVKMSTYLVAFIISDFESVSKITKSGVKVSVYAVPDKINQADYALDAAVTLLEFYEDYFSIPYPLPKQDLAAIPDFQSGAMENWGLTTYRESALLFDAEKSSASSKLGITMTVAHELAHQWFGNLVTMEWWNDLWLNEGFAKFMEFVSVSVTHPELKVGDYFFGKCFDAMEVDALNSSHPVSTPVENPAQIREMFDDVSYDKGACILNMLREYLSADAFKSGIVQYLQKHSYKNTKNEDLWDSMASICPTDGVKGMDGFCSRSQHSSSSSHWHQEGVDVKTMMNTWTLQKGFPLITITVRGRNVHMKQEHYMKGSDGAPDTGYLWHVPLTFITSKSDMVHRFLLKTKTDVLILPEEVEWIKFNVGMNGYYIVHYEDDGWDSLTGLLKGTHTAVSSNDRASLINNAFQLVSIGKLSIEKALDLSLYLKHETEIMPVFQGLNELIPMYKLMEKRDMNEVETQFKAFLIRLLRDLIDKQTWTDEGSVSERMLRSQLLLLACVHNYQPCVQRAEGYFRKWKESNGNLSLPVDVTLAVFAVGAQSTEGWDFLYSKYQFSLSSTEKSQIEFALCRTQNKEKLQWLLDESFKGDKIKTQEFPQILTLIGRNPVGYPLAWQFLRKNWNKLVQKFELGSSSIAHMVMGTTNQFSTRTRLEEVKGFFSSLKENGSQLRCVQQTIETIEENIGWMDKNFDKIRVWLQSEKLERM
Wnt act: activators of Wnt/beta-catenin signaling | 300,000 compounds, 1.2% hits | Wnt/beta-catenin reporter cell assay, activator, plate reader | AID 743398 | activation, % at 9.35 µM; in the data active means activation above about 30%, passing the limit was not always enough; inconclusive means no clear call, values can overlap the other calls
Numbers stand for hits; n = inactive; u = inconclusive; x = no result given.

SMILES	HIV Env fusion	esBAF inh	Cneo AK release	MITF act	ERAP1 HTS inh	Wnt act
CCc1ccc(/C(C)=N\Nc2ccc([N+](=O)[O-])cc2)cc1	n	44.0	n	x	x	x
O=C(C[C@@H]1CC[C@@H]2[C@H](COC[C@@H](O)CN2C(=O)Nc2ccc(Cl)cc2)O1)NC1Cc2ccccc2C1	x	n	109	x	n	x
C[C@@H]1CN([C@@H](C)CO)C(=O)c2ccccc2-c2ccccc2CO[C@H]1CN(C)S(=O)(=O)c1ccc(C#N)cc1	x	n	n	x	n	x
Cc1nn(-c2ccc(N3CCCCC3)nn2)c(C)c1CCC(=O)Nc1ccc(F)cc1	n	n	n	n	n	n
Nc1nc(-c2ccc3c(c2)OCCO3)cs1	x	50.5	n	u	x	x
CC(=O)c1ccc(OCc2cc(C(=O)N(C)Cc3cc(C)no3)no2)cc1	n	62	n	n	n	n
Cc1cc(C)nc(-n2nc(C)c(Sc3ccc(F)cc3)c2N)n1	x	137	n	n	n	n
Oc1ccc(Nc2ccc3ccccc3c2)cc1	n	49	n	x	n	n
O=C(NCCSc1ccccc1)c1cncc(Br)c1	x	76	x	n	x	x
O=S(=O)(Nc1cc(Sc2ncn[nH]2)c(O)c2ccccc12)c1ccccc1	n	x	x	n	56	n
CCN(CC)c1ccc(Nc2nc(N3CCOCC3)c3ccccc3n2)cc1	56.8	n	n	n	x	n
COc1cc(OC)cc(C(=O)Oc2ccc(/C=N/Nc3nc4ccccc4s3)cc2OC)c1	n	x	n	n	x	41
Cc1cc(C)c(C)c(N=Nc2nc3ccccc3n2C)c1C	n	x	x	n	x	x
Cc1cc(C(=O)Cn2nc(C(=O)O)c3ccccc3c2=O)c(C)n1-c1cccc(C(F)(F)F)c1	n	n	n	n	n	n
O=C(Oc1ccc(/C=N/NC(=O)c2ccccc2F)cc1)c1ccccc1	n	46.6	n	n	n	n
Nc1c(C(=O)N2CCCCC2)sc2nc3c(cc12)CCCC3	n	54.1	n	n	n	n
CNC[C@H]1Oc2ccc(NC(=O)Nc3ccc(OC)cc3)cc2C(=O)N([C@H](C)CO)C[C@H]1C	n	n	n	x	n	x
CCc1cccc(NC(=O)C2CCCN2S(=O)(=O)c2ccc3c(c2)CC(C)N3C(C)=O)c1 (stereo unspecified)	60.9	n	n	n	n	n
C[C@@H]1CCCCO[C@H](CN(C)Cc2ccncc2)[C@H](C)CN([C@@H](C)CO)C(=O)c2cc(NC(=O)Nc3ccc4c(c3)OCO4)ccc2O1	n	n	n	x	n	x
CC1(C)CNC(=O)c2sc(N3CCCCC3)nc2C1	n	n	n	x	x	x
Cc1ccc(C(=O)c2sc3nc4c(cc3c2N)CCC4)cc1	n	x	n	125.0	x	32.8
O=C(OCCc1ccccc1)c1cc(O)c(O)c(O)c1	n	n	n	n	n	51
Cc1csc(SC(C)C(=O)NCc2ccc3c(c2)OCO3)n1 (stereo unspecified)	n	n	n	n	n	n
O=C(Nc1cccc(F)c1)Nc1cccc(Cl)c1	n	55	n	n	n	n
FC(F)(F)c1cccc(-c2cc3nc(NCCCn4ccnc4)ccn3n2)c1	n	n	n	x	n	n
SMILES	HIV Env fusion	esBAF inh	Cneo AK release	MITF act	ERAP1 HTS inh	Wnt act
CCCN1C[C@@H](C)[C@H](OC)CN(C)C(=O)c2ccc(NC(=O)c3cccc(OC)c3)cc2OC[C@@H]1C	x	x	x	x	n	x
COc1ccccc1C(=O)NCCC(=O)NC1CCCC(C)C1C (stereo unspecified)	58.4	x	n	n	n	n
O=C(CSc1ccccn1)Nc1cccc2ccccc12	n	n	n	n	88	n
Cc1ccc(/C=C2/SC(=S)N(CCCC(=O)Nc3ccc(O)cc3)C2=O)cc1	55	n	x	n	n	n
COc1ccc(NC(=O)C2(C)CCN2CCOc2ccccc2)cc1OC (stereo unspecified)	n	n	n	x	n	n
CCC(=O)N(C)C[C@H]1Oc2cc(-c3cccc(OC)c3)ccc2S(=O)(=O)N([C@H](C)CO)C[C@@H]1C	n	n	n	x	n	x
O=C(Nc1ccc(Cl)cc1)N[C@H]1CC[C@@H](CCNS(=O)(=O)c2ccccc2F)O[C@H]1CO	n	n	n	x	n	x
CCCCN1C(=O)/C(=C/C=C2\Oc3ccccc3N2CC)SC1=S	n	n	n	n	n	n
Cc1ccn2cc(-c3cccc(S(=O)(=O)N4CC(C)OC(C)C4)c3)nc2c1 (stereo unspecified)	n	n	n	n	n	n
O=C(NCc1ccncn1)[C@@H]1[C@@H](CO)[C@@H]2Cn3c(ccc(-c4cccc(F)c4)c3=O)[C@@H]2N1CC1CC1	x	n	n	x	n	x
O=C(COc1ccc(-c2nnco2)cc1)NCc1ccccc1Cl	x	x	x	n	n	n
Cc1cc(C)nc(Nc2n[nH]c(-c3ccc(C(C)(C)C)cc3)n2)n1	n	55	n	n	n	n
O=C(NCCOc1ccccc1F)c1ccc2c(=O)n3c(nc2c1)CCC3	n	n	n	n	n	46
C[C@H]1CN([C@@H](C)CO)C(=O)c2cc(NC(=O)c3ccncc3)ccc2O[C@H]1CN(C)S(=O)(=O)c1ccc(Cl)cc1	x	n	n	x	n	x
C[C@@H]1CCCCO[C@H](CN(C)C(=O)c2ccncc2)[C@@H](C)CN([C@@H](C)CO)C(=O)c2cc(NC(=O)C3CCCCC3)ccc2O1	n	n	n	x	n	x
Cc1ccc(SCc2cc(=O)[nH]c(/N=C(\N)Nc3ccccc3Sc3ccccc3)n2)cc1	n	x	x	n	x	n
O=C(C[C@@H]1CC[C@H]2[C@@H](COC[C@H](O)CN2S(=O)(=O)c2cccc(F)c2)O1)Nc1ccccc1	x	n	n	x	n	x
Cc1noc(C)c1S(=O)(=O)Nc1ccc2c(c1)CC(=O)N([C@@H](C)CO)C[C@H](C)[C@@H](CN(C)Cc1ccc(Cl)c(Cl)c1)O2	n	n	n	x	n	x
Cc1ccccc1Nc1sc(C(=O)Nc2cccc(Cl)c2)c(N)c1C(N)=O	n	x	x	n	n	52
CO[C@H]1CN(C)C(=O)c2cc(NC(=O)c3nc4ccccc4s3)ccc2OC[C@H](C)N(Cc2cccnc2)C[C@H]1C	x	n	n	x	n	x
O=C(c1ccco1)N1CCN(S(=O)(=O)Cc2ccc(Cl)cc2)CC1	n	x	x	n	x	42
COc1ncnc2c1cnn2-c1ccccc1	n	n	n	x	x	n
O=C1ON=C(c2ccccc2)/C1=C\c1ccco1	n	n	n	x	n	n
Cc1ccc(NC(=O)CSc2nnc(C)c(=O)n2N)cc1Cl	n	x	n	n	n	n
COC(=O)CCc1sc(Nc2ccccc2)nc1-c1ccc(OC)cc1	n	x	n	n	x	42
